ChEMBL document CHEMBL4033712, “Synthesis and biological evaluation of new C-12(α/β)-(N-) sulfamoyl-phenylamino-14-deoxy-andrographolide derivatives as potent anti-cancer agents” (Bioorg Med Chem Lett, 2017)

Key:
Assay type in all cases: functional
HCT-116 = assay: Anticancer activity against human HCT116 cells assessed as cell growth at 10 uM after 48 hrs by sulforhodamine B assay relative to control; settings: HCT-116, 48 h, read-out: Activity
Procedure, shortened: (§1)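 Single-dose NCI-60 panel screen: compound added at 10 µM and the culture incubated 48 h. The end point was read by protein staining with sulforhodamine B. The value is percent growth of treated cells relative to untreated control cells, reported as a mean graph across the panel.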

IGROV-1 = assay: Growth inhibition of human IGROV1 cells incubated for 48 hrs by sulforhodamine B assay; settings: IGROV-1, 48 h
Procedure, shortened: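 NCI-60 five-dose screen at 0.01, 0.1, 1, 10 and 100 µM, 48 h incubation, sulforhodamine B end point. GI50 (50% decrease in net growth), TGI (total growth inhibition) and LC50 (net 50% loss of initial cells) taken from log concentration versus % growth inhibition curves.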

NCI/ADR-RES = assay: Anticancer activity against human NCI/ADR-RES cells assessed as cell growth at 10 uM after 48 hrs by sulforhodamine B assay relative to control; settings: read-out: Activity; procedure, shortened: as §1
ACHN = assay: Anticancer activity against human ACHN cells assessed as cell growth at 10 uM after 48 hrs by sulforhodamine B assay relative to control; settings: read-out: Activity; procedure, shortened: as §1
DU-145 = assay: Anticancer activity against human DU145 cells assessed as cell growth at 10 uM after 48 hrs by sulforhodamine B assay relative to control; settings: DU-145, 48 h, read-out: Activity; procedure, shortened: as §1
RPMI-8226 [1] = assay: Growth inhibition of human RPMI8226 cells incubated for 48 hrs by sulforhodamine B assay; settings: RPMI-8226, 48 h
Procedure, shortened: (§2)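 NCI 60 human tumour cell line panel, five-dose study at 0.01, 0.1, 1, 10 and 100 µM, 48 h incubation. Sulforhodamine B protein-binding dye end point. GI50 (50% decrease in net cell growth), TGI (total growth inhibition) and LC50 (net 50% loss of initial cells) read from log concentration versus % growth inhibition curves.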

NCI-H522 = assay: Anticancer activity against human NCI-H522 cells assessed as cell growth at 10 uM after 48 hrs by sulforhodamine B assay relative to control; settings: NCI-H522, 48 h, read-out: Activity; procedure, shortened: as §1
KM12 = assay: Anticancer activity against human KM12 cells assessed as cell growth at 10 uM after 48 hrs by sulforhodamine B assay relative to control; settings: KM12, 48 h, read-out: Activity; procedure, shortened: as §1
OVCAR-4 = assay: Anticancer activity against human OVCAR4 cells assessed as cell growth at 10 uM after 48 hrs by sulforhodamine B assay relative to control; settings: OVCAR-4, 48 h, read-out: Activity; procedure, shortened: as §1
SNB-75 = assay: Anticancer activity against human SNB75 cells assessed as cell growth at 10 uM after 48 hrs by sulforhodamine B assay relative to control; settings: SNB-75, 48 h, read-out: Activity
Procedure, shortened: (§3)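 NCI-60 single-dose screen: compound added at 10 µM, cultures incubated 48 h. End point by sulforhodamine B protein-binding dye. Value reported as percent growth of treated cells relative to untreated control cells.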

RXF 393 = assay: Anticancer activity against human RXF393 cells assessed as cell growth at 10 uM after 48 hrs by sulforhodamine B assay relative to control; settings: RXF 393, 48 h, read-out: Activity; procedure, shortened: as §1
Malme-3M = assay: Anticancer activity against human MALME-3M cells assessed as cell growth at 10 uM after 48 hrs by sulforhodamine B assay relative to control; settings: read-out: Activity; procedure, shortened: as §1
MDA-MB-468 = assay: Anticancer activity against human MDA-MB-468 cells assessed as cell growth at 10 uM after 48 hrs by sulforhodamine B assay relative to control; settings: MDA-MB-468, 48 h, read-out: Activity; procedure, shortened: as §1
U-251 = assay: Anticancer activity against human U251 cells assessed as cell growth at 10 uM after 48 hrs by sulforhodamine B assay relative to control; settings: U-251, 48 h, read-out: Activity; procedure, shortened: as §3
K562 = assay: Anticancer activity against human K562 cells assessed as cell growth at 10 uM after 48 hrs by sulforhodamine B assay relative to control; settings: K562, 48 h, read-out: Activity; procedure, shortened: as §1
M14 = assay: Anticancer activity against human M14 cells assessed as cell growth at 10 uM after 48 hrs by sulforhodamine B assay relative to control; settings: M14, 48 h, read-out: Activity; procedure, shortened: as §1
SK-MEL-2 = assay: Anticancer activity against human SK-MEL-2 cells assessed as cell growth at 10 uM after 48 hrs by sulforhodamine B assay relative to control; settings: SK-MEL-2, 48 h, read-out: Activity; procedure, shortened: as §1
LOX IMVI = assay: Anticancer activity against human LOXIMVI cells assessed as cell growth at 10 uM after 48 hrs by sulforhodamine B assay relative to control; settings: read-out: Activity; procedure, shortened: as §1
A549 = assay: Anticancer activity against human A549/ATCC cells assessed as cell growth at 10 uM after 48 hrs by sulforhodamine B assay relative to control; settings: A549, 48 h, read-out: Activity; procedure, shortened: as §1
NCI-H322M = assay: Anticancer activity against human NCI-H322M cells assessed as cell growth at 10 uM after 48 hrs by sulforhodamine B assay relative to control; settings: read-out: Activity; procedure, shortened: as §1
A498 = assay: Anticancer activity against human A498 cells assessed as cell growth at 10 uM after 48 hrs by sulforhodamine B assay relative to control; settings: A498, 48 h, read-out: Activity; procedure, shortened: as §1
EKVX = assay: Anticancer activity against human EKVX cells assessed as cell growth at 10 uM after 48 hrs by sulforhodamine B assay relative to control; settings: read-out: Activity; procedure, shortened: as §1
RPMI-8226 [2] = assay: Anticancer activity against human RPMI8226 cells assessed as cell growth at 10 uM after 48 hrs by sulforhodamine B assay relative to control; settings: RPMI-8226, 48 h, read-out: Activity; procedure, shortened: as §1
UACC-257 = assay: Anticancer activity against human UACC257 cells assessed as cell growth at 10 uM after 48 hrs by sulforhodamine B assay relative to control; settings: UACC-257, 48 h, read-out: Activity; procedure, shortened: as §3
HL-60(TB) = assay: Anticancer activity against human HL-60(TB) cells assessed as cell growth at 10 uM after 48 hrs by sulforhodamine B assay relative to control; settings: HL-60, 48 h, read-out: Activity
Procedure, shortened: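 NCI-60 human tumour panel single-dose screen: cells exposed to 10 µM compound for 48 h. Growth end point read with sulforhodamine B protein-binding dye. Expressed as percent growth of treated cells versus untreated control cells.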

SW-620 = assay: Growth inhibition of human SW620 cells incubated for 48 hrs by sulforhodamine B assay; settings: SW-620, 48 h; procedure, shortened: as §2
SF-268 = assay: Anticancer activity against human SF268 cells assessed as cell growth at 10 uM after 48 hrs by sulforhodamine B assay relative to control; settings: SF-268, 48 h, read-out: Activity; procedure, shortened: as §1
OVCAR-5 = assay: Anticancer activity against human OVCAR5 cells assessed as cell growth at 10 uM after 48 hrs by sulforhodamine B assay relative to control; settings: OVCAR-5, 48 h, read-out: Activity; procedure, shortened: as §1
[3] = read-out: LC50 (the source's name)

## C=C1CC[C@@H]2[C@](C)(COC(C)=O)[C@H](OC(C)=O)CC[C@@]2(C)[C@H]1CC(Nc1ccc(S(=O)(=O)Nc2ccc(Cl)nn2)cc1)C1=CCOC1=O (some centres undefined)
HCT-116
  growth at 10 µM: -34.1%
IGROV-1
  GI50: 2.08 µM
  TGI: 5 µM
IGROV-1; [3]
  CC50: 18.3 µM
NCI/ADR-RES
  growth at 10 µM: 16.7%
ACHN
  growth at 10 µM: 16.1%
DU-145
  growth at 10 µM: 40.2%
RPMI-8226 [1]
  GI50: 0.44 µM
  TGI: 3.04 µM
RPMI-8226 [1]; [3]
  CC50: > 100 µM
NCI-H522
  growth at 10 µM: -34.5%
KM12
  growth at 10 µM: 27%
OVCAR-4
  growth at 10 µM: 30.9%
SNB-75
  growth at 10 µM: 25.2%
RXF 393
  growth at 10 µM: -13.4%
Malme-3M
  growth at 10 µM: 55.3%
MDA-MB-468
  growth at 10 µM: -32.3%
U-251
  growth at 10 µM: -41.2%
K562
  growth at 10 µM: 6.81%
M14
  growth at 10 µM: 10.7%
SK-MEL-2
  growth at 10 µM: 58.3%
LOX IMVI
  growth at 10 µM: -84.6%
A549
  growth at 10 µM: 61.6%
NCI-H322M
  growth at 10 µM: 57%
A498
  growth at 10 µM: 89%
EKVX
  growth at 10 µM: 87.3%
RPMI-8226 [2]
  growth at 10 µM: -19.2%
UACC-257
  growth at 10 µM: 44%
HL-60(TB)
  growth at 10 µM: -17.5%
SW-620
  GI50: 1.07 µM
  TGI: 2.8 µM
SW-620; [3]
  CC50: 7.34 µM
SF-268
  growth at 10 µM: 43.3%
OVCAR-5
  growth at 10 µM: 44.6%
